Laboratory results from ChEMBL document CHEMBL3779881, “Property Focused Structure-Based Optimization of Small Molecule Inhibitors of the Protein-Protein Interaction between Menin and Mixed Lineage Leukemia (MLL)” (J Med Chem, 2016).
Activity calls are given as the source filed them. The calls are words filed in the database; no cut-off is given here.

Assays:
Mus musculus [1] = assay: Oral bioavailability in C57BL/6 mouse at 30 mg/kg after 8 hrs by LC-MS/MS analysis; format: ADME, organism-based; conditions: in vivo
Method in brief: (§1)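 Female C57BL/6 mice dosed iv at 15 mg/kg or orally at 30 mg/kg in 25% DMSO/25% PEG-400/50% PBS (v/v). Serial 50 μL blood samples collected over 24 h (8 h in one experiment), spun to plasma; concentrations by validated LC-MS/MS in positive-ion MRM mode; parameters from noncompartmental analysis.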

[2] = target: Menin/Histone-lysine N-methyltransferase MLL (Homo sapiens, UniProt O00255); assay: Inhibition of menin-MLL interaction (unknown origin) after 1 hr by fluorescence polarization assay; format: protein assay
[3] = Growth inhibition of MLL-AF9 transformed mouse bone marrow cells after 7 days by MTT assay; format: functional; conditions: Bone marrow cell, 168 h
[4] = Growth inhibition of Hoxa9/Meis1 transformed mouse bone marrow cells after 7 days by MTT assay; format: functional; conditions: Bone marrow cell, 168 h
Bone marrow cell = assay: Selectivity index, ratio of GI50 for Hoxa9/Meis1 transformed mouse bone marrow cells to GI50 for MLL-AF9 transformed mouse bone marrow cells; format: functional
[5] = Half life in CD-1 mouse liver microsomes at 1 uM after 3 to 60 mins by LC-MS/MS analysis; format: ADME
Mus musculus [6] = assay: Tmax in C57BL/6 mouse plasma at 30 mg/kg, po after 8 hrs by LC-MS/MS analysis; format: ADME, organism-based; conditions: in vivo; method in brief: as §1
Mus musculus [7] = assay: Cmax in C57BL/6 mouse plasma at 30 mg/kg, po after 8 hrs by LC-MS/MS analysis; format: ADME, organism-based; parameters: dose 30 mg/kg, route oral; conditions: in vivo; method in brief: as §1
Mus musculus [8] = assay: AUC in C57BL/6 mouse at 15 mg/kg, iv after 8 hrs by LC-MS/MS analysis; format: ADME, organism-based; parameters: time < 8 hr, dose 15 mg/kg, route intravenous; conditions: in vivo; method in brief: as §1
Mus musculus [9] = assay: AUC in C57BL/6 mouse at 30 mg/kg, po after 8 hrs by LC-MS/MS analysis; format: ADME, organism-based; parameters: dose 30 mg/kg, time < 8 hr, route oral; conditions: in vivo; method in brief: as §1
Mus musculus [10] = assay: Half life in C57BL/6 mouse at 15 mg/kg, iv after 8 hrs by LC-MS/MS analysis; format: ADME, organism-based; conditions: in vivo; method in brief: as §1
[11] = Clearance in C57BL/6 mouse at 15 mg/kg, iv after 8 hrs by LC-MS/MS analysis; format: ADME, organism-based; conditions: in vivo; method in brief: as §1
Mus musculus [12] = assay: Volume of distribution at steady state in C57BL/6 mouse at 15 mg/kg, iv after 8 hrs by LC-MS/MS analysis; format: ADME, organism-based; conditions: in vivo; method in brief: as §1
[13] = Efflux ratio of apparent permeability from […] side in human Caco2 cells at 10 uM after 2 hrs by LC-MS/MS analysis; format: ADME, cell-based; conditions: caco-2, 2 h
MV4-11 [14] = assay: Growth inhibition of human MV4-11 after 7 days by MTT assay; format: functional; conditions: MV4-11, 168 h
Method in brief: (§2)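 Cells in RPMI-1640/10% FBS/pen-strep/NEAA, seeded at 1×10^5/mL (MOLM-13, MV4;11) or 2×10^5/mL (HL-60), treated with compound or 0.25% DMSO for 7 days at 37 °C. Medium changed on day 4 with cell density reset and compound resupplied. MTT absorbance read at 570 nm; 2–3 experiments in quadruplicate, mean ± SD.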

MOLM-13 = assay: Growth inhibition of human MOLM13 after 7 days by MTT assay; format: functional; conditions: MOLM-13, 168 h; method in brief: as §2
HL-60 = assay: Growth inhibition of human HL60 after 7 days by MTT assay; format: functional; conditions: HL-60, 168 h; method in brief: as §2
[15] = target: T1, Menin/Histone-lysine N-methyltransferase 2A (Mus musculus) (UniProt O88559+P55200); assay: Inhibition of menin-MLL interaction in MLL-AF9 transformed mouse bone marrow cells assessed as induction of cell differentiation measured as decreased nuclei to cytoplasm ratio at 0.5 uM after 7 days by Cytospin/Wright-Giemsa staining assay
Method in brief: (§3)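 MLL-AF9 transduced mouse bone marrow cells seeded at 3×10^5/mL, treated with compound or 0.25% DMSO at 37 °C, 5% CO2 for 7 days; cytospins stained with Wright–Giemsa and scored for morphology.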

[16] = target: T1, Menin/Histone-lysine N-methyltransferase 2A (Mus musculus); assay: Inhibition of menin-MLL interaction in MLL-AF9 transformed mouse bone marrow cells assessed as induction of cell differentiation measured as multilobed nuclei at 0.5 uM after 7 days by Cytospin/Wright-Giemsa staining assay; method in brief: as §3
[17] = target: T1, Menin/Histone-lysine N-methyltransferase 2A (Mus musculus); assay: Inhibition of menin-MLL interaction in MLL-AF9 transformed mouse bone marrow cells assessed as induction of cell differentiation measured as highly vacuolated cytoplasm at 0.5 uM after 7 days by Cytospin/Wright-Giemsa staining assay; method in brief: as §3
[18] = target: T1, Menin/Histone-lysine N-methyltransferase 2A (Mus musculus); assay: Inhibition of menin-MLL interaction in MLL-AF9 transformed mouse bone marrow cells assessed as induction of cell differentiation measured as upregulation of Itgam expression level at 0.12 to 0.5 uM after 6 days by qRT-PCR analysis
Method in brief: (§4)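 MLL-AF9 transformed murine bone marrow cells treated 6 days, then qRT-PCR. Hoxa9 and Meis1 normalised to β-actin; Itgam normalised to 18S rRNA; each referenced to DMSO-treated cells; mean ± SD, n = 2.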

[19] = target: T1, Menin/Histone-lysine N-methyltransferase 2A (Mus musculus); assay: Inhibition of menin-MLL interaction in MLL-AF9 transformed mouse bone marrow cells assessed as downregulation of Hoxa9 expression level at 100 nM after 6 days by qRT-PCR analysis; method in brief: as §4
[20] = target: T1, Menin/Histone-lysine N-methyltransferase 2A (Mus musculus); assay: Inhibition of menin-MLL interaction in MLL-AF9 transformed mouse bone marrow cells assessed as downregulation of Meis1 expression level at 0.12 to 0.5 uM after 6 days by qRT-PCR analysis; method in brief: as §4
MV4-11 [21] = assay: Antitumor activity against human MV4-11 cells xenografted in CB17 SCID mouse assessed as tumor growth inhibition at 45 mg/kg, ip qd administered for 2 weeks; format: functional; conditions: MV4-11, ip, 336 h, read-out: TGI
Method in brief: (§5)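 MV4;11 cells in serum-free medium mixed 1:1 with Matrigel; 5×10^6 cells injected subcutaneously into the right flank of female mice aged 4–6 weeks. Dosing began at ~100 mm³ tumours; mice randomised, once-daily ip injections of vehicle or compound for 2 weeks.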

Mus musculus [22] = assay: Toxicity in CB17 SCID mouse xenografted with human MV4-11 cells assessed as reduction in body weight at 45 mg/kg, ip qd administered for 2 weeks; format: organism-based; parameters: scale not given: the % may be the effect or the level left; conditions: in vivo, 336 h; method in brief: as §5
Menin = target: T2, Menin (Homo sapiens, UniProt O00255); assay: Binding affinity to menin (unknown origin)
T2 sequence (O00255 whole entry): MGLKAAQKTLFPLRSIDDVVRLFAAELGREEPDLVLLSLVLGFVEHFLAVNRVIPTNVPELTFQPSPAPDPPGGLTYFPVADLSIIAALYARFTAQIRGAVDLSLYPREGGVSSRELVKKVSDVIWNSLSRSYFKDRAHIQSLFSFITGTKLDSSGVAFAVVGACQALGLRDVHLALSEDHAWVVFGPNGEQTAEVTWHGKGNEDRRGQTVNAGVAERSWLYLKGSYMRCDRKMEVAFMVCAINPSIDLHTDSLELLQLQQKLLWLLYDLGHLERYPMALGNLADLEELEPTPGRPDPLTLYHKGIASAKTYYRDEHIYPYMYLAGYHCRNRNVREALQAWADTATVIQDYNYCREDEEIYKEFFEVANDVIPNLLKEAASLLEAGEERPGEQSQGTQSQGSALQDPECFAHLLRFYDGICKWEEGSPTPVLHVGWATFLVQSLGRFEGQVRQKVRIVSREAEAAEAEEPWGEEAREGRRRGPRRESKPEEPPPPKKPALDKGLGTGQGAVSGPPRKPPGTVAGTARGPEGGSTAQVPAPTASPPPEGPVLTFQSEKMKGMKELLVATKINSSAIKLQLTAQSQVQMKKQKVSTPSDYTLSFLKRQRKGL

Plasma = assay: Drug metabolism in C57BL/6 mouse plasma assessed as glucuronidation at 15 mg/kg, iv after 24 hrs by LC-MS/MS analysis; format: ADME, organism-based; conditions: in vivo
Method in brief: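 Female C57BL/6 mice given 15 mg/kg iv in 25% DMSO/25% PEG-400/50% PBS; serial plasma samples analysed by the same LC-MS/MS procedure as the PK work to detect glucuronide conjugates.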

Mus musculus [23] = assay: Tmax in C57BL/6 mouse plasma at 30 mg/kg, po after 24 hrs by LC-MS/MS analysis; format: ADME, organism-based; conditions: in vivo; method in brief: as §1
Mus musculus [24] = assay: Cmax in C57BL/6 mouse plasma at 30 mg/kg, po after 24 hrs by LC-MS/MS analysis; format: ADME, organism-based; parameters: dose 30 mg/kg, route oral; conditions: in vivo; method in brief: as §1
Mus musculus [25] = assay: AUC in C57BL/6 mouse at 15 mg/kg, iv after 24 hrs by LC-MS/MS analysis; format: ADME, organism-based; parameters: dose 15 mg/kg, time < 24 hr, route intravenous; conditions: in vivo; method in brief: as §1
Mus musculus [26] = assay: AUC in C57BL/6 mouse at 30 mg/kg, po after 24 hrs by LC-MS/MS analysis; format: ADME, organism-based; parameters: time < 24 hr, dose 30 mg/kg, route oral; conditions: in vivo; method in brief: as §1
Mus musculus [27] = assay: Half life in C57BL/6 mouse at 15 mg/kg, iv after 24 hrs by LC-MS/MS analysis; format: ADME, organism-based; conditions: in vivo; method in brief: as §1
[28] = Clearance in C57BL/6 mouse at 15 mg/kg, iv after 24 hrs by LC-MS/MS analysis; format: ADME, organism-based; conditions: in vivo; method in brief: as §1
Mus musculus [29] = assay: Volume of distribution at steady state in C57BL/6 mouse at 15 mg/kg, iv after 24 hrs by LC-MS/MS analysis; format: ADME, organism-based; conditions: in vivo; method in brief: as §1
Mus musculus [30] = assay: Oral bioavailability in C57BL/6 mouse at 30 mg/kg after 24 hrs by LC-MS/MS analysis; format: ADME, organism-based; conditions: in vivo; method in brief: as §1

T1 sequence (O88559 whole entry, looked up): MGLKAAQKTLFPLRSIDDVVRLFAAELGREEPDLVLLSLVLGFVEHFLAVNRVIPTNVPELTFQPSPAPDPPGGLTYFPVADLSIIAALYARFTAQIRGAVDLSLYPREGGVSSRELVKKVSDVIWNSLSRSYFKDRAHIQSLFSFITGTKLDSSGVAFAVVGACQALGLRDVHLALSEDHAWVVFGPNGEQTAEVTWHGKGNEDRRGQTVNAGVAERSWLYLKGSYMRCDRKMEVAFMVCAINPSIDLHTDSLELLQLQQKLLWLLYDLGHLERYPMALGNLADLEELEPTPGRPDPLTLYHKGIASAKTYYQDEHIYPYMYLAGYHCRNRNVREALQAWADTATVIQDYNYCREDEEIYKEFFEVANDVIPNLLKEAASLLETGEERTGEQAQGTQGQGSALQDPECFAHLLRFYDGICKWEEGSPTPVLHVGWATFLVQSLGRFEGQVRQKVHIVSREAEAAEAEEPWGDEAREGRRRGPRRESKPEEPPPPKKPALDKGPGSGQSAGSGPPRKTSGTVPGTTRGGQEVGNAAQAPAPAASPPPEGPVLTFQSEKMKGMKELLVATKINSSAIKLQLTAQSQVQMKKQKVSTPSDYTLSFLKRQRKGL
T1 sequence (P55200 whole entry, looked up): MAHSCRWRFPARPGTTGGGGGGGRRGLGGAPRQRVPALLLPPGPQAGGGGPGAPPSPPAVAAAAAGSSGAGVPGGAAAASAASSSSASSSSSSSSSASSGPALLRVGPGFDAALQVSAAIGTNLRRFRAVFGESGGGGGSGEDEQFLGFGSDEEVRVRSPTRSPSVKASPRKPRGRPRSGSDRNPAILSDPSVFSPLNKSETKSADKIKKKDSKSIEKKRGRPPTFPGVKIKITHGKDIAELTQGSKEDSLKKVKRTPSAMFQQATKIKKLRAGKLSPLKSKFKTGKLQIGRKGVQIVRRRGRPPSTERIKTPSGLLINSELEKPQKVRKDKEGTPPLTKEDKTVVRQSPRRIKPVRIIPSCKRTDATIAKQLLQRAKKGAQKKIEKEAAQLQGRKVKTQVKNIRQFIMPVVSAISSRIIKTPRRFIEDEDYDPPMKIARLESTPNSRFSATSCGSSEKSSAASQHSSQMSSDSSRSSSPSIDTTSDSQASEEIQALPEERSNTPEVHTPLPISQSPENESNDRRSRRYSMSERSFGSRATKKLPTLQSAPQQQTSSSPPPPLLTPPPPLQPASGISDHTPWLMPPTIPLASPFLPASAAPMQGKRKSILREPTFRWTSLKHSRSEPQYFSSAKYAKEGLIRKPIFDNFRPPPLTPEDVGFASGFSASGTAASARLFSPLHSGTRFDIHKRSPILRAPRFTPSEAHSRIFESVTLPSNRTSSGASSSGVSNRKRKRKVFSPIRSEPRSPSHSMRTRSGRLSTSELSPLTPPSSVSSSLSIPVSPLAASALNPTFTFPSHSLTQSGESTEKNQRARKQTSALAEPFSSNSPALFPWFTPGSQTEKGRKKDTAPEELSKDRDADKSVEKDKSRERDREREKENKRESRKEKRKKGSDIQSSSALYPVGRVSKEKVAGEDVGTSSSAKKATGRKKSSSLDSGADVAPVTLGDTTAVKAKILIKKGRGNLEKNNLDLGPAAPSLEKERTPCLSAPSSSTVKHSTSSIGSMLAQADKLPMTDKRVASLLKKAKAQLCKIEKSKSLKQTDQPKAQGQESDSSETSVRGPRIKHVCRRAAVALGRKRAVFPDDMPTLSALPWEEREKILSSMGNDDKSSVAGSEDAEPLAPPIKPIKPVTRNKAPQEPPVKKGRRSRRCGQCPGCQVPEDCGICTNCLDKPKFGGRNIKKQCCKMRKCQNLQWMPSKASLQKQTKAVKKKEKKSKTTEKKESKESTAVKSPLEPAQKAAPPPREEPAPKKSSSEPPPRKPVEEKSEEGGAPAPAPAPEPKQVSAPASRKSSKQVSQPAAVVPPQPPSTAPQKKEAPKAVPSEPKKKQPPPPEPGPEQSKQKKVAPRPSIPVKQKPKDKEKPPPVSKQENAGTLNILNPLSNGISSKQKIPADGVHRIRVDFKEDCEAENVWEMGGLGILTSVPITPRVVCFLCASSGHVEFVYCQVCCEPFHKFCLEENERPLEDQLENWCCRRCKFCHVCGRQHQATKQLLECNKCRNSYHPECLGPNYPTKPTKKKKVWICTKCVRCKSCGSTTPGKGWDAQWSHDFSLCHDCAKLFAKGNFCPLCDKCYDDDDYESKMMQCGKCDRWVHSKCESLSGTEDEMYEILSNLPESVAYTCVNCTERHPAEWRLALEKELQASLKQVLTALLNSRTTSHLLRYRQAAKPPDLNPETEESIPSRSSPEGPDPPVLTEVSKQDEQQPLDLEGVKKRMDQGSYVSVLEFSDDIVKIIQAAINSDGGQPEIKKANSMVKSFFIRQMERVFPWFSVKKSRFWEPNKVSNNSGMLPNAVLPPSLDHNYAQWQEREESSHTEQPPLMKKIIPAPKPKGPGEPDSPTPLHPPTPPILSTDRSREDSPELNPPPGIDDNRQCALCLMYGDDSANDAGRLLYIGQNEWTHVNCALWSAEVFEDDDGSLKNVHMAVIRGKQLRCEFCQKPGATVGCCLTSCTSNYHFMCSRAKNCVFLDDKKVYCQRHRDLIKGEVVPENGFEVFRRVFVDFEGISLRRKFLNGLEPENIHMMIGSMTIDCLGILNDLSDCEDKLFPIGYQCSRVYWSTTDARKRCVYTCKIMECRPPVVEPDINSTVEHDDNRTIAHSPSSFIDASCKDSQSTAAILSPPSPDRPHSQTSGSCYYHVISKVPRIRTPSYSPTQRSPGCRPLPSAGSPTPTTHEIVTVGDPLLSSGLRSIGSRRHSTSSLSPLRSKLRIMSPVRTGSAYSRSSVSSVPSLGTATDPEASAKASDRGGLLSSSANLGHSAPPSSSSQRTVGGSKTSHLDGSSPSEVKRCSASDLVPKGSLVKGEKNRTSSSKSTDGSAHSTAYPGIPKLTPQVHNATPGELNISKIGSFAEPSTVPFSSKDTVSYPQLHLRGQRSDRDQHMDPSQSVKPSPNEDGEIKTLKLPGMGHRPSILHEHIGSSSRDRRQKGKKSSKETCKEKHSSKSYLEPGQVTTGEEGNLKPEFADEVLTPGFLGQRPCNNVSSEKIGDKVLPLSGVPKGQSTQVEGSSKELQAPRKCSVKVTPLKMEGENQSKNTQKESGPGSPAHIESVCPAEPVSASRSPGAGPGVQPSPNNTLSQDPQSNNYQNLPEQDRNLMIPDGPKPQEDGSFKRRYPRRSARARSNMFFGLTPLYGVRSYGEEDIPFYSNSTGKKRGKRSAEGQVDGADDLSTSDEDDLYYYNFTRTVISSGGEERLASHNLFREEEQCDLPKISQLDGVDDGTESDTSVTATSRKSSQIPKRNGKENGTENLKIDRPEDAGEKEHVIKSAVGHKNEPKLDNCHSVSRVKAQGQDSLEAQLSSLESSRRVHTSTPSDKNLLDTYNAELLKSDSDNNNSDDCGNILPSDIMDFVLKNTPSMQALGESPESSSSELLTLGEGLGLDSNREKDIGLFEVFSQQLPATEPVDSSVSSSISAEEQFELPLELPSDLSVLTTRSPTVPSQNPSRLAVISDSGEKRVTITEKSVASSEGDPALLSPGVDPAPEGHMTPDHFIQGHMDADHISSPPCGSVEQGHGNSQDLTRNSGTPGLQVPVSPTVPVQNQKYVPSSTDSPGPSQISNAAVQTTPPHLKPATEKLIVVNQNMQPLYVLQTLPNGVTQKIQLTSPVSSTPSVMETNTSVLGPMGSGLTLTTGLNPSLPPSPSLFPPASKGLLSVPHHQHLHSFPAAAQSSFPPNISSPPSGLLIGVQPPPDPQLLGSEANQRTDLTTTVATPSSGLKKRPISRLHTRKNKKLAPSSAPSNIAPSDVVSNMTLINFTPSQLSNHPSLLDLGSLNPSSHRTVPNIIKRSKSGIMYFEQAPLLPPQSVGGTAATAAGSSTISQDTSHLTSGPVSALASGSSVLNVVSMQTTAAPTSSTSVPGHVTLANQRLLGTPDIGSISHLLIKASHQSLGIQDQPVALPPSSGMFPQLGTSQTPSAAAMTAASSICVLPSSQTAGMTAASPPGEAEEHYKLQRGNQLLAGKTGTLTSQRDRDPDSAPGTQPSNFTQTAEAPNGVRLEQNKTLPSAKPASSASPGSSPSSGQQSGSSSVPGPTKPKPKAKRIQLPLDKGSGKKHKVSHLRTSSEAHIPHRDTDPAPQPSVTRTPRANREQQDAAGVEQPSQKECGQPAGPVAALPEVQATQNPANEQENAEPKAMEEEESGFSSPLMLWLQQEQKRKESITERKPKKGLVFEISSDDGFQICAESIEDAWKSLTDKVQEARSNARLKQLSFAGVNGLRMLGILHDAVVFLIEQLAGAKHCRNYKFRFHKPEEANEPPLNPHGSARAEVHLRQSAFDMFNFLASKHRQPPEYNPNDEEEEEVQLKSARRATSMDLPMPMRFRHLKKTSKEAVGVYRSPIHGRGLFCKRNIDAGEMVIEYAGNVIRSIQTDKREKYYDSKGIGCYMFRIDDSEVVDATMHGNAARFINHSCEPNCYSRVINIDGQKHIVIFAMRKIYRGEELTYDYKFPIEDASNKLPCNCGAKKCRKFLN

COc1cc2c(cc(C#N)n2Cc2cn[nH]c2)c(C)c1CN1CCC(Nc2ncnc3sc(CC(F)(F)F)cc23)CC1
F (Mus musculus [1]): 1%
IC50 [2]: 12 nM
GI50 [3]: 180 nM
GI50 [4]: 4200 nM
RatioGI50 (Bone marrow cell): 23
t1/2 [5]: 0.917 h
Tmax (Mus musculus [6]): 2 h
Cmax (Mus musculus [7]): 101 ng/mL
AUC (Mus musculus [8]): 16235 ng·h/mL
AUC (Mus musculus [9]): 383 ng·h/mL
t1/2 (Mus musculus [10]): 1.4 h
clearance [11]: 15 mL/min/kg
Vdss (Mus musculus [12]): 1.837 L/kg

N#Cc1cc2cc(CN3CCC(Nc4ncnc5sc(CC(F)(F)F)cc45)CC3)ccc2n1CC(N)=O
Ratio [13]: > 90
IC50 [2]: 25 nM
GI50 [3]: 780 nM
GI50 [4]: 25000 nM
RatioGI50 (Bone marrow cell): 32
t1/2 [5]: 0.9 h

N#Cc1cc2cc(CN3CCC(Nc4ncnc5sc(CC(F)(F)F)cc45)CC3)c(O)cc2n1Cc1cn[nH]c1
GI50 (MV4-11 [14]): 175 nM
GI50 (MOLM-13): 268 nM
GI50 (HL-60): > 6000 nM
inhibition [15]: Active
inhibition [16]: Active
inhibition [17]: Active
inhibition [18]: Active
inhibition [19]: 50%
inhibition [20]: Active
inhibition in vivo at 45 mg/kg (MV4-11 [21]): 80%
Activity (Mus musculus [22]): < 10%
Kd (Menin): 6.5 nM
Drug metabolism (Plasma): metabolite_detected
IC50 [2]: 21 nM
GI50 [3]: 83 nM
GI50 [4]: 9000 nM
RatioGI50 (Bone marrow cell): 108
Tmax (Mus musculus [23]): 2 h
Cmax (Mus musculus [24]): 4572 ng/mL
AUC (Mus musculus [25]): 17897 ng·h/mL
AUC (Mus musculus [26]): 18090 ng·h/mL
t1/2 (Mus musculus [27]): 1.6 h
clearance [28]: 14 mL/min/kg
Vdss (Mus musculus [29]): 2.347 L/kg
F (Mus musculus [30]): 51%
